# NPY Y2 blocker: NPY-Y2 (human) receptor antagonism. inhibition, % at 2.7 µM. 0.99% of 140,000 active. NPY-Y2 expressing cells, antagonist mode. P49146; in the data active means inhibition above about 17%;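 further: 0% = vehicle with agonist challenge and 100% = reference antagonist with challenge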
# Target sequence (P49146 whole entry, looked up): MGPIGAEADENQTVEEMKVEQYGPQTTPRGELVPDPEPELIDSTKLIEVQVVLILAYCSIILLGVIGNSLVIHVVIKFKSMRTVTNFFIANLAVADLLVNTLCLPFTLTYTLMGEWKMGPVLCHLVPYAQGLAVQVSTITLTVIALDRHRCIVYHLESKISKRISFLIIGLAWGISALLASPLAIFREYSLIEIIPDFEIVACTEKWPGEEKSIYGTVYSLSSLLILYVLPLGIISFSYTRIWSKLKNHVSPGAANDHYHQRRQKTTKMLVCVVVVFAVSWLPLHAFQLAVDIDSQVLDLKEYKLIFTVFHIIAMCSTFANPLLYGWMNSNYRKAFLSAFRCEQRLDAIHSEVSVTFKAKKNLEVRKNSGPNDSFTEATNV
# NPY Y1 blocker: NPY-Y1 (human) receptor antagonism; P25929; HEK293-CNG Y1 cells, membrane potential fluorescence; NPY at EC95, then isoproterenol; inhibition, % at 3.6 µM; 1% of 200,000 active; AID 1040;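 active means inhibition above the campaign mean inhibition of all tested compounds plus 3 SD, cut at about 20% in these data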;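 further: 0% = DMSO wells given NPY plus isoproterenol and 100% = isoproterenol alone without NPY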
#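 Assay system: HEK293 Y1/CNG channel cell line; Doses: single compound dose of 3.6 µM, 0.4% DMSO; Timing: dye 3 h, compound 60 min room temperature, stimulation 45 min; Technique: Membrane-potential fluorescent dye readout; Measure: % inhibition of NPY effect.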
# NPY-Y1 PAM-ag: human NPY-Y1 potentiation or agonism, primary screen; 0.37% of 220,000 active; P25929; NPY-Y1 expressing cells, potentiator/agonist activation; activation, % at 3.6 µM; in the data active means activation above about 33%, passing the limit was not always enough;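 further: cells stimulated with NPY at EC10 then isoproterenol at EC100; 0% = low agonist plus stimulus and 100% = saturating agonist plus stimulus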
# NPY2 pot ag: potentiates or activates human NPY-Y2 receptor. cells expressing NPY-Y2, potentiator/agonist read-out. activation, % at 3.6 µM. 0.45% of 220,000 active. AID 1359; in the data active means activation above about 27%;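 further: cells stimulated with NPY near EC25 plus isoproterenol at EC100; 0% = vehicle plus submaximal agonist and 100% = vehicle plus saturating agonist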
# NPY-Y2 pot conf: confirmation of human NPY-Y2 receptor potentiators or agonists | shares compounds with NPY2 pot ag | cell-based NPY-Y2 potentiator/agonist assay | activation, % at 3.6 µM | 20% of 450 active | AID 1539; in the data active means activation above about 33%
# NPY-Y1 potentiator: potentiates or activates NPY-Y1, counter-screen for NPY-Y2 hits; Y1 HEK293-CNG cells, membrane potential fluorescence; 20% of 450 active; activation, % at 3.6 µM; shares compounds with NPY2 pot ag; in the data active means activation above about 45%;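 further: cells stimulated with submaximal NPY then isoproterenol with phosphodiesterase inhibitor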
# NPY-Y1 ag 2: counter-screen for NPY-Y2 potentiators: agonists of human NPY-Y1. activation, % at 3.6 µM. HEK293 Y1-CNGC, membrane potential fluorescence, agonism. AID 1702. 37% of 450 active. shares compounds with NPY2 pot ag;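 active means activation above the mean of DMSO-only control wells plus 3 SD, cut at about 18% in these data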;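 further: cells stimulated with 1 µM isoproterenol plus the PDE inhibitor Ro 20-1724; 0% = isoproterenol with DMSO and no NPY and 100% = 40 nM NPY; Y1 agonists lower the membrane potential dye signal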
# CNGC inh: cyclic nucleotide gated channel inhibition as counter-screen; shares compounds with NPY2 pot ag; HEK293-CNG parental, isoproterenol cAMP, membrane potential fluorescence; inhibition, % at 3.6 µM; 32% of 450 active;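 active means inhibition above the control-well mean plus 3 SD of those wells, cut at about 22% in these data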;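 further: 0% = DMSO with isoproterenol and 100% = DMSO without isoproterenol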
# NPY-Y2 ag 2: counter-screen for NPY-Y2 potentiators: agonists of human NPY-Y2; shares compounds with NPY2 pot ag; HEK293 Y2/CNGC cells, membrane potential fluorescence, agonist mode; activation, % at 3.6 µM; 56% of 450 active; AID 1710;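 active means activation above the mean of solvent-only control wells plus 3 SD, cut at about 10% in these data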;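 further: cells stimulated by isoproterenol with no NPY added so direct agonism is tested; 0% = DMSO with isoproterenol alone and 100% = NPY at EC100 plus isoproterenol; agonism lowers probe fluorescence through less cAMP and CNG channel opening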
# An asterisk follows results filed as active; / = not tested or not shown. This is a sample that favours compounds with a hit; in the whole collection about 1.8% have one here.
SMILES,NPY Y2 blocker,NPY Y1 blocker,NPY-Y1 PAM-ag,NPY2 pot ag,NPY-Y2 pot conf,NPY-Y1 potentiator,NPY-Y1 ag 2,CNGC inh,NPY-Y2 ag 2
COc1ccccc1S(=O)(=O)Cc1ccc(C(=O)NCCN2CCCCCC2)o1,0,2,6,-5,/,/,/,/,/
NNC(=O)CCn1c2ccccc2c2ccccc21,/,1,2,3,/,/,/,/,/
CC1(C)CC(N2CCN(c3ccccc3)CC2)=CC(=[N+]2CCCC2)C1,3,4,2,17,/,/,/,/,/
Cc1ccsc1/C=N/NC(=O)c1ccncc1,/,-1,10,4,/,/,/,/,/
O=C(N/N=C/c1ccco1)c1ccc(OCc2ccccc2)cc1,/,/,5,-3,/,/,/,/,/
CCCN1Cc2cccc(C(=O)N3CCN(c4ccccc4)CC3)c2C1=O,3,2,4,38*,-5,5,-15,-4,9
Cn1c(=O)c2ncn(CC(=O)Nc3cccc(-c4nc5ccccc5s4)c3)c2n(C)c1=O,2,2,17,-6,/,/,/,/,/
O=C(/C(N=Nc1cccc([N+](=O)[O-])c1)=C(/O)c1ccc(Br)cc1)C(F)(F)F,/,/,28,41*,31,11,15,15,20*
CC1=NC(=O)C(N=Nc2ccccc2C(=O)O)N1c1ccccc1 (centres undefined),/,-4,30,30*,21,29,10,-1,15*
NC(=O)c1cc(C(=O)c2ccccc2Cl)c[nH]1,/,1,16,3,/,/,/,/,/
N#C/C(=C(/O)c1cccc(F)c1)c1nc2ccccc2s1,/,/,11,103*,-2,-14,-15,-9,4
Cn1c2c(c(=O)n(C)c1=O)C(C(F)(F)F)(C(F)(F)F)N=C(c1ccc(Cl)cc1)N2,7,8,33,49*,4,-23,-24,-6,-5
CCN(CC)c1cc(C)c2cc(NC(=O)c3cccs3)ccc2n1,/,-4,35,28*,33,53*,35*,45*,35*
CCCCOc1ccc(C(=O)O)cc1,5,6,-14,-8,/,/,/,/,/
N#Cc1ccsc1NC(=O)c1ccc(Cl)c([N+](=O)[O-])c1,/,/,-8,51*,-8,-44,-33,-15,10
N=C1CCC(=N)c2c1c(O)c1ccccc1c2O,/,/,32,41*,21,23,23*,21,18*
COc1ccc(NS(=O)(=O)c2cnc[nH]2)cc1,/,0,-3,30*,4,11,-4,2,8
CC(C)c1nnc(NC(=O)CCC(=O)Nc2ccc3cn[nH]c3c2)s1,/,/,-4,39*,0,-1,4,6,13*
CS(=O)(=O)N(CC(=O)Nc1ccc(S(=O)(=O)N2CCOCC2)cc1)c1ccccc1Br,/,-2,6,-4,/,/,/,/,/
CC1Cc2cc(-c3csc(NC(=O)Cc4cccs4)n3)ccc2N1S(C)(=O)=O (centres undefined),13,15,14,44*,0,-16,-29,-18,-1
CCCOc1ccc(/C=N/NC(=O)c2ccc(Cn3cc([N+](=O)[O-])cn3)o2)cc1,-3,-2,-31,41*,0,2,-12,5,-1
N#Cc1ccc(S(=O)(=O)N2CCc3[nH]c4ccc(F)cc4c3C2)cc1,/,/,26,22,/,/,/,/,/
Cc1ccc(NS(=O)(=O)c2cc([N+](=O)[O-])ccc2NNC(=S)Nc2cccc(Cl)c2)c(C)c1,-7,-11,38,31*,76*,97*,79*,62*,75*
O=C(NC1CCCCC1)NC1CC2CCC(C1)N2Cc1nnnn1Cc1ccc2c(c1)OCO2 (centres undefined),2,3,14,-7,/,/,/,/,/
COc1ccccc1NS(=O)(=O)c1cccc(NC(=O)Nc2ccc(Cl)cc2)c1,/,-9,19,31*,30,38,30*,32*,31*
SMILES,NPY Y2 blocker,NPY Y1 blocker,NPY-Y1 PAM-ag,NPY2 pot ag,NPY-Y2 pot conf,NPY-Y1 potentiator,NPY-Y1 ag 2,CNGC inh,NPY-Y2 ag 2
CN(CC1CCCO1)S(=O)(=O)c1ccc(C(=O)Nc2nc3cc4c(cc3s2)OCO4)cc1 (centres undefined),1,0,13,43*,3,-9,-23,-12,7
FC(F)(F)c1nc(-c2cccnc2)ncc1-c1nnnn1-c1ccccc1,5,1,-23,-6,/,/,/,/,/
CCN1C(=O)C2(C(C#N)=C(N)Oc3n[nH]c(-c4ccc(Cl)cc4)c32)c2ccccc21 (centres undefined),5,-7,31,39*,44*,58*,51*,24*,36*
O=C(NCc1csc(-c2cccs2)n1)C1CCC1,/,/,-1,-4,/,/,/,/,/
CSCCC(NS(=O)(=O)c1ccccc1F)C(=O)NC(C)c1ccccc1 (centres undefined),/,7,6,1,/,/,/,/,/
O=C(CSc1ncnc2c1oc1ccccc12)Nc1ccccc1C(F)(F)F,8,2,-17,3,/,/,/,/,/
Cc1cc(-c2nn(-c3ccccc3F)cc2CN(C)CC(O)CO)c(C)s1 (centres undefined),/,-2,1,3,/,/,/,/,/
CCC(NC(C)C)C(O)c1ccc(O)c(O)c1 (centres undefined),0,-4,61,65*,53*,51*,67*,53*,41*
CCOc1ccccc1NC(=O)c1cc(SC)ccc1Cl,/,4,-8,-7,/,/,/,/,/
O=C(Nc1ccc(Cl)cc1)N1CCCN(c2ccc(C(F)(F)F)cc2[N+](=O)[O-])CC1,/,/,41,48*,47*,76*,78*,60*,58*
CCCn1c(C)cc(C(=O)COc2ccc(-c3nnco3)cc2)c1C,/,7,11,-3,/,/,/,/,/
C#CCNC(=O)/C=C/c1ccc(C)cc1,2,5,-1,3,/,/,/,/,/
COc1ccc(O[C@H]2C=C[C@@H](c3ccccc3)O[C@@H]2COC(=O)CC/C(C)=N/OC[C@@H](O)COCc2ccco2)cc1,12,7,-21,-3,/,/,/,/,/
COc1ccc(Br)cc1CN(C)CC(=O)NCCc1ccccc1,/,7,-1,-16,/,/,/,/,/
O=C(Nc1cc(S(=O)(=O)N2CCCCC2)ccc1Cl)c1ccccc1NS(=O)(=O)c1ccc(F)cc1,3,6,-59,42*,30,5,0,14,19*
O=C(Cc1ccc(Cl)cc1)Nc1cccc(S(=O)(=O)Nc2ccccc2F)c1,-4,-8,38,38*,14,22,13,16,20*

# Bioassay records: PubChem BioAssay, The Scripps Research Institute Molecular Screening Center
